Data set [1] has as its target Mu-type opioid receptor (Homo sapiens) (UniProt P35372). Nature of the data set: Displacement of [3H]DAMGO from mu opioid receptor (unknown origin) at 1 uM after 120 mins.
The test system of data set [2] is Mus musculus. Nature of the data set: Toxicity in CD-1 mouse at 3 mg/kg, ip and 30 mg/kg, po. Format: organism-based. As to conditions: in vivo.
Data set [3] is described as follows: Intrinsic clearance in human liver microsomes at 1 to 5 uM by HPLC-MS analysis. Format: ADME, Microsome. As to conditions: read-out: CLH. The method in brief:
(§1)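 Incubation mixtures pre-equilibrated at 37 °C with NADPH and MgCl2, then rat or human liver microsomes added to start the reaction. Aliquots were withdrawn and quenched at several time points, and percent parent remaining was measured by HPLC-MS and plotted against time. t1/2 was taken from the slope of peak area over time and used to calculate CLint.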
Background: Microsomes from liver hold many membrane-bound enzymes, among them those of drug oxidation.

The test system of data set [4] is Mus musculus. Nature of the data set: Antinociceptive activity in CD-1 mouse assessed as reduction of formalin-induced paw licking activity at 3 mg/kg, ip administered 15 mins prior to formalin-challenge measured after 15 to 30 mins. On the set-up: dose 3 mg/kg. Format: functional, organism-based.
For data set [5], the species on record is Homo sapiens. Nature of the data set: Displacement of [3H]DADLE from delta2 opioid receptor (unknown origin) at 1 uM after 120 mins. On the technique in general: Displacement assays read how much labelled ligand stays bound in the presence of the test substance.
Data set [6] is described as follows: Half life in mouse liver microsomes at 1 to 5 uM by HPLC-MS analysis. The data set is classed as ADME, Microsome.
For data set [7], the species on record is Homo sapiens. Nature of the data set: Displacement of [125I]Tyr11-somatostatin-14 from somatostatin receptor (unknown origin) at 1 uM after 60 mins.
The test system of data set [8] is Mus musculus. Nature of the data set: Antinociceptive activity in CD-1 mouse assessed as reduction of formalin-induced paw licking activity at 30 mg/kg, po administered 30 mins prior to formalin-challenge measured after 15 to 30 mins. On the set-up: dose 30 mg/kg. The data set is classed as functional, organism-based.
Another data set addresses CYP2D6 (Homo sapiens, UniProt P10635). Nature of the data set: Inhibition of human recombinant microsomal CYP2D6 using {3-[2-(N,N-diethyl-N-methylamino)ethyl]-7-methoxy-4-methylcoumarin} as substrate assessed as remaining activity at 10 uM after 30 mins by spectrofluorimetric analysis relative to control. The data set is classed as ADME. As to conditions: read-out: Activity.

For data set [9], the species on record is Mus musculus. Nature of the data set: Hypothermic activity in Swiss mouse assessed as change in rectal temperature after 60 mins. As to conditions: 1 h, read-out: MED. The data set is classed as functional.
Data set [10] concerns the target Cannabinoid receptor 2 (Homo sapiens) (UniProt P34972). Nature of the data set: Displacement of [3H]WIN55212-2 from CB2 receptor (unknown origin) at 1 uM after 120 mins.
Data set [11] in a line: Half life in Sprague-Dawley rat liver microsomes at 1 to 5 uM by HPLC-MS analysis. The data set is classed as ADME, Microsome. In outline:
as §1

For data set [12], the target named is 5-hydroxytryptamine receptor 2A (Rattus norvegicus, UniProt P14842). Nature of the data set: Displacement of [3H]ketanserin from 5-HT2A receptor in Sprague-Dawley rat frontal cortex after 15 mins. The data set is classed as tissue-based.
Data set [13] can be described thus: Half life in human liver microsomes at 1 to 5 uM by HPLC-MS analysis. Format: ADME, Microsome. The method in brief: as §1
For data set [14], the target named is T1, Muscarinic acetylcholine receptor M4 (Homo sapiens) (UniProt P08173).
T1 sequence (whole entry): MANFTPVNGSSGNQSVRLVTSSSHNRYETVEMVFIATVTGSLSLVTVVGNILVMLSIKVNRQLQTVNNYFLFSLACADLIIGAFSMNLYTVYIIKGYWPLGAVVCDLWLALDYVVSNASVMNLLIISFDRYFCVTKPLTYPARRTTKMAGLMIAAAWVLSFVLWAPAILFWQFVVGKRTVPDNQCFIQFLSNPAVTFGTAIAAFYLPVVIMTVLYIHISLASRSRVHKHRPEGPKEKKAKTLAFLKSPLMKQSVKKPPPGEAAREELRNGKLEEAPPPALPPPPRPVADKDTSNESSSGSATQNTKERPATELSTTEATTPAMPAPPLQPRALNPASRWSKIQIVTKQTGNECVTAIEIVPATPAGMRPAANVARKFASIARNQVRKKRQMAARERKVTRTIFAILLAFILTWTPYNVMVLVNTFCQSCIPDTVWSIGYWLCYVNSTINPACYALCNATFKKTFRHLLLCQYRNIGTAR
Nature of the data set: Displacement of [3H]-4-DAMP from muscarinic M4 receptor (unknown origin) at 1 uM after 60 mins.

Data set [15] has as its target Cannabinoid receptor 1 (Homo sapiens) (UniProt P21554). Nature of the data set: Displacement of [3H]CP 55940 from CB1 receptor (unknown origin) at 1 uM after 120 mins.
In data set [16] the target is Adrenergic receptor alpha-2 (Homo sapiens) (UniProt P08913+P18825+P18089). Nature of the data set: Displacement of [3H]RX 821002 from alpha2-adrenergic receptor (unknown origin) at 1 uM after 60 mins.
Data set [17] has as its target 5-hydroxytryptamine receptor 7 (Rattus norvegicus, UniProt P32305). Nature of the data set: Displacement of [3H]-5-CT from 5-HT7 receptor in Sprague-Dawley rat hypothalamus after 120 mins.
For data set [18], the system named is Mus musculus. Nature of the data set: Antinociceptive activity in CD-1 mouse assessed as reduction of formalin-induced paw licking activity at 30 mg/kg, po administered 30 mins prior to formalin-challenge measured after 5 mins. The data set is classed as functional, organism-based. On the set-up: dose 30 mg/kg.

SMILES strings stand for the structures. Activity calls are given as the source filed them.

Chain of 5-hydroxytryptamine receptor 2A (P14842 whole entry): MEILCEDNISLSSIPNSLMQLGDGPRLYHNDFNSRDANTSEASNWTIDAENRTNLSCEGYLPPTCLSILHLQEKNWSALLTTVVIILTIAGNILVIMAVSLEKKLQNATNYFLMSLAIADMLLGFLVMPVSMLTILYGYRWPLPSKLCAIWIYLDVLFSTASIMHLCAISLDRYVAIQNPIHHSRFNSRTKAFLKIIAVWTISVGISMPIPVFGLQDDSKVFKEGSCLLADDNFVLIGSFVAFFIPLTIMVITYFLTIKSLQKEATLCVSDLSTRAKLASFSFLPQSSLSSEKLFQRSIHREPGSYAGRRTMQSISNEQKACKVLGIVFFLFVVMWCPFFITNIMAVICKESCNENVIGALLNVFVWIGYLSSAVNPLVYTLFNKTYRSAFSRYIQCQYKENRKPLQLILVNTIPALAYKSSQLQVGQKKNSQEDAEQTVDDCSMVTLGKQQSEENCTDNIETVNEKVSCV
Chain of Cannabinoid receptor 1 (Homo sapiens) (P21554 whole entry): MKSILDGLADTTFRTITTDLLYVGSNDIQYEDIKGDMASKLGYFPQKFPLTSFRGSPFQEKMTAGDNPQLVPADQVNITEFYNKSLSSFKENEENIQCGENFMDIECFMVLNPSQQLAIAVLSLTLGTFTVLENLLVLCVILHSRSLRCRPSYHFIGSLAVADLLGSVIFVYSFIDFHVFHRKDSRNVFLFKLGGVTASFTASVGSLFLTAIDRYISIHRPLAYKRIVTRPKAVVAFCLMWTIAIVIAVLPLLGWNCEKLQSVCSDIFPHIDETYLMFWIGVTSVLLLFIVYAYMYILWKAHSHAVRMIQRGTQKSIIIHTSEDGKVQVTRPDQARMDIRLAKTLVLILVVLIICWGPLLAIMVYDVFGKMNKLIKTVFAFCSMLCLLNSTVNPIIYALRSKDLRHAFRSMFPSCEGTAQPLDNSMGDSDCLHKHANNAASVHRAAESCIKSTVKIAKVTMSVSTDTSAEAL
Chain of CYP2D6 (P10635 whole entry): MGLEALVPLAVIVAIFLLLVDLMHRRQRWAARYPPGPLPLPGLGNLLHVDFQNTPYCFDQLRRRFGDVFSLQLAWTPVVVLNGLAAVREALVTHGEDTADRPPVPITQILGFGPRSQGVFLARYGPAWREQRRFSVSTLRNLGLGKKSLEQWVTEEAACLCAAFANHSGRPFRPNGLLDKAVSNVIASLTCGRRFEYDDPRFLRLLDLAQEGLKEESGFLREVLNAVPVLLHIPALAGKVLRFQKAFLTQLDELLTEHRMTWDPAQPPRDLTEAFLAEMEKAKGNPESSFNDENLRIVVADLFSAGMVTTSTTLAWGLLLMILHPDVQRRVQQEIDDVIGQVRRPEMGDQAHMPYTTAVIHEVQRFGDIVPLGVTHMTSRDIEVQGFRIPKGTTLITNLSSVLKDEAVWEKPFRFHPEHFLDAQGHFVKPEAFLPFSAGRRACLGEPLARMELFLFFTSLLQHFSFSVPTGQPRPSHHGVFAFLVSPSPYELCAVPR
Chain of 5-hydroxytryptamine receptor 7 (P32305 whole entry): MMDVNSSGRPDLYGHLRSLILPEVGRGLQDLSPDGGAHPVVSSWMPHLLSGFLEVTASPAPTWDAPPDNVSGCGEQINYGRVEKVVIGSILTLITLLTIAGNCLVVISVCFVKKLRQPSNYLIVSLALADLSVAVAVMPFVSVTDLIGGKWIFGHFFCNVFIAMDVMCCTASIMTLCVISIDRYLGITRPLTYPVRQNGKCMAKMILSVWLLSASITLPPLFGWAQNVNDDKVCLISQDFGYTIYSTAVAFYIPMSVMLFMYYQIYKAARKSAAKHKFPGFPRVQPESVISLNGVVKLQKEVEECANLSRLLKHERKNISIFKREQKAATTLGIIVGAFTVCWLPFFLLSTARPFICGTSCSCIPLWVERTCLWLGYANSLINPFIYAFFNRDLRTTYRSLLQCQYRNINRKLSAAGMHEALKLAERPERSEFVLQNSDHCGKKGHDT
Chain of Mu-type opioid receptor (Homo sapiens) (P35372 whole entry): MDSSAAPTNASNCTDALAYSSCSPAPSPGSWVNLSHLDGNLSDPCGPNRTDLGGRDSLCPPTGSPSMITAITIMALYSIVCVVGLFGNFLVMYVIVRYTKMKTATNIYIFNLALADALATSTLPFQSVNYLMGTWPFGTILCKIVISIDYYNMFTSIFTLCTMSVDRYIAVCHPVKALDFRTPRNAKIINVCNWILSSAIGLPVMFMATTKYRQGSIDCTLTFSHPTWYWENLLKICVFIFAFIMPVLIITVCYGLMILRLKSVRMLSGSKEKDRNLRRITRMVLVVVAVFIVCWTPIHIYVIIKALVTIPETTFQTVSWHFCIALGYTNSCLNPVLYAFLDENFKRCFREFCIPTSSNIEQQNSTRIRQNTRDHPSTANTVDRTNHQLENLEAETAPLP
Chain of Cannabinoid receptor 2 (Homo sapiens) (P34972 whole entry): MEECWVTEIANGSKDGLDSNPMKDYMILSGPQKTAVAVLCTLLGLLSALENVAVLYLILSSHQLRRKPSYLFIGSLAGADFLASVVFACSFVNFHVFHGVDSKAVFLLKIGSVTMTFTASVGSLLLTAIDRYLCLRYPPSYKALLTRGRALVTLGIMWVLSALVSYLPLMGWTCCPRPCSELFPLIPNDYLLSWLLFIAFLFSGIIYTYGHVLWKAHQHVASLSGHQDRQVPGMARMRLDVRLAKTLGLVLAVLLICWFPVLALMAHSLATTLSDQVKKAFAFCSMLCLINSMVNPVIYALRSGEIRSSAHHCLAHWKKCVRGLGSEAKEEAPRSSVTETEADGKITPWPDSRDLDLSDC

Usually half-life stands for the time needed for the level to fall by half in the phase considered. A lower half-life goes with fast loss. Broadly, the Ki is the dissociation constant of the complex between target and ligand, obtained from inhibition or displacement. Read a low Ki as tighter binding. In the case of `CCOc1ccccc1OCCNCCCCN1C(=O)C2CCCN2C1=O.Cl` (centres undefined), the inhibition entry (in [1]; in the data set filed under Homo sapiens [5]; in the data set listed under Homo sapiens [7]; in [10]; in data set [14]; in [15]) was “inactive” throughout. The inhibition result in data set [16] was “inactive”. Besides, in the data set with Mus musculus [2], the Activity entry was “Non-toxic”. Besides, the CLint scaled at up to 5 µM in data set [3] amounted to 3.5 mL/min/kg. The Activity entry in the data set on Mus musculus [4], with Mus musculus [8] and in the data set on Mus musculus [18] was “Active” throughout. The half-life at up to 5 µM came to 29.5 min in data set [6], 13.1 min in [11] and 179 min in data set [13]. The activity at 0.5 h, 10 µM on CYP2D6 was determined as 18%. In addition, the minimal effective dose in the data set listed under Mus musculus [9] was found to be 0.875 mg/kg. Further, the Ki in data set [12] was greater than 1000 nM; in data set [17], 16.9 nM.

The record behind these values is ChEMBL document CHEMBL2429786, “New serotonin 5-HT1A receptor agonists endowed with antinociceptive activity in vivo” (J Med Chem, 2013).
